Experimental data from PMC9371723 (Proceedings of the National Academy of Sciences of the …, 2022).

How the values were obtained:
auxin-conjugating GH3s = details: competitive inhibitor; cited from earlier work
TAA1 = details: cited from earlier work
endogenous IAA = details: within 30 min; cited from earlier work
AtGH3.11/JAR1 = details: cited from earlier work
YUC monooxygenase = YUC monooxygenase inhibitors; cited from earlier work
[1] = test system: Arabidopsis thaliana seedlings; assay: Primary and lateral root growth of Arabidopsis seedlings; type: in vivo; details: IAA at 0.05 µM
How it was run: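 Primary root: seedlings grown vertically 6–8 d at 24 °C, continuous light, on GM plates with test compound (5 µM estradiol added for inducible lines); length recorded from photographs. Lateral root: seedlings grown vertically 6 d, moved to horizontal GM plates (2 g/L gellan gum) with chemicals for 2 d at 24 °C; lateral roots counted and primary root length measured.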

[2] = test system: Rice (Oryza sativa cv. Nipponbare) seedlings; assay: Rice seedling primary root and mesocotyl assays; type: in vivo
How it was run: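 Rice cv. Nipponbare seeds sterilised 20 min in 6% hypochlorite, rinsed, then germinated 2 d in sterile water at 28 °C in the dark. Mesocotyl: seedlings submerged 5 d in water with chemicals. Root: seedlings grown on 0.6% water agar with chemicals (n = 11). Both at 25 °C, 18 h light/6 h dark.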

Physcomitrium patens = assay: Moss GH3::GUS reporter line phenotype; type: in vivo; details: 10 μM, 15 d
How it was run: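 P. patens GH3::GUS reporter colonies cultured 15 d on BCDATG medium (0.8% agar) with or without 10 µM test compound and 10 µM IAA. GUS visualised histochemically with X-Gluc; ectopic leafy-like primordia scored.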

AtTIR1–IAA7 peptide = AtTIR1–IAA7 peptide (Arabidopsis thaliana, UniProt Q570C0); assay: SPR analysis of auxin-induced TIR1-IAA7 degron peptide interaction; type: binding
[3] = test system: DII-VENUS fusion reporter protein; details: IAA application; cited from earlier work
AtAFB5–IAA7 = AtAFB5–IAA7 (Arabidopsis thaliana, UniProt Q9LTX2); assay: SPR analysis of auxin-induced AFB5-IAA7 degron peptide interaction; type: binding
[4] = test system: AtGH3.3, IAA19, YUC6 expression; assay: qRT-PCR of auxin-related genes in Arabidopsis; type: in vivo; details: after 60 min of treatment
How it was run: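 Seedlings from vertical GM plates moved to liquid GM for 24 h, then harvested at intervals (10–60 min) after test compound was added. SYBR qRT-PCR: 95 °C 20 s, then 40 cycles of 95 °C 3 s and 60 °C 30 s. ΔΔCt normalised to UBQ10; n = 4, Tukey HSD vs mock.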

[5] = test system: Arabidopsis mutants tir1-1 afb2-1, axr1-3, sav3-2, yucQ; assay: Lateral root formation in auxin signaling and biosynthesis mutants; type: in vivo, Arabidopsis thaliana
How it was run: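 Signalling and biosynthesis mutant seedlings, 4 d old, incubated with test compound for 3 more days. sav3-2 co-treated with 1 µM yucasinDF; yucQ co-treated with 1 µM kynurenine. Read-out was lateral root formation.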

AtTIR1–IAA7 peptide, sequence (Q570C0 whole entry, other chains not shown, the tested form may be a part): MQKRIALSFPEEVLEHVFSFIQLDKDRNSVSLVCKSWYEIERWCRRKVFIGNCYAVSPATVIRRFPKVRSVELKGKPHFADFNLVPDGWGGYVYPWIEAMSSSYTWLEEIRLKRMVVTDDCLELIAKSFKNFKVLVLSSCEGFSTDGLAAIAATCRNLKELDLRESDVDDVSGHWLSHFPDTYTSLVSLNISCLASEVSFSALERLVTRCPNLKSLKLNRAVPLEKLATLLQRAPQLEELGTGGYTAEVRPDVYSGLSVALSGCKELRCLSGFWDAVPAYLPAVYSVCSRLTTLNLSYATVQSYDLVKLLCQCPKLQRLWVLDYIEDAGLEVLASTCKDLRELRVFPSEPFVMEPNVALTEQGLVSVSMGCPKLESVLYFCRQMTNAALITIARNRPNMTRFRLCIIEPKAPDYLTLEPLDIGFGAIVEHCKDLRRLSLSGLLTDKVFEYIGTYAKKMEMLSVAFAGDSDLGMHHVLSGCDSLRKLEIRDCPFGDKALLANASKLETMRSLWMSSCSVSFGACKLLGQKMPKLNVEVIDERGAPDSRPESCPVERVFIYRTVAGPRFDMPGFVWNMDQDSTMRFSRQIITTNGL
AtTIR1–IAA7 peptide, sequence (Q39255 whole entry partner, other chains not shown, the tested form may be a part): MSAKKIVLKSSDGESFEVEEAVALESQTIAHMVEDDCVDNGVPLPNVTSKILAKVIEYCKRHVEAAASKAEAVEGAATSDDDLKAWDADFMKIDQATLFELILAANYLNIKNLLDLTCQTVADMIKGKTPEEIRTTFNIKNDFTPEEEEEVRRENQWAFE
AtAFB5–IAA7, sequence (Q9LTX2 whole entry, other chains not shown): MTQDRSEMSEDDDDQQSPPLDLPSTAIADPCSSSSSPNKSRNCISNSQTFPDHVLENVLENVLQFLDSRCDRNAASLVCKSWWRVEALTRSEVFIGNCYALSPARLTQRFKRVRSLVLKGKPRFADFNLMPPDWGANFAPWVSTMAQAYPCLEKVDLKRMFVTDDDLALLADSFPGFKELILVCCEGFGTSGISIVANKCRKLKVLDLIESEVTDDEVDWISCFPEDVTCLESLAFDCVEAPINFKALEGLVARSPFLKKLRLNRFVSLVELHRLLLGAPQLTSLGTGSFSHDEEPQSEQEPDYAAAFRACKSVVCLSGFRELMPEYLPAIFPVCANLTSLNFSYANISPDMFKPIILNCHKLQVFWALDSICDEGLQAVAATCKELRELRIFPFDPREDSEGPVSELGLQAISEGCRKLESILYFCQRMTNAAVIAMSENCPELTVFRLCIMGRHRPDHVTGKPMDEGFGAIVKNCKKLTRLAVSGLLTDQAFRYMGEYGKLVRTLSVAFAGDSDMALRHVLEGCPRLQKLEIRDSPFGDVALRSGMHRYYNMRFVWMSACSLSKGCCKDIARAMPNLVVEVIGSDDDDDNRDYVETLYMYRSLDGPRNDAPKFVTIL
AtAFB5–IAA7, sequence (Q39255 whole entry partner, other chains not shown): as the sequence (Q39255 whole entry partner, other chains not shown, the tested form may be a part) above

Nc1ncnc2c1ncn2[C@@H]1O[C@H](COP(=O)(O)OCCc2c[nH]c3ccccc23)[C@@H](O)[C@H]1O [AEIP, Adenosine-5-[2-(1H-indol-3-yl)ethyl]phosphate]
in vitro activity against auxin-conjugating GH3s (auxin-conjugating GH3s): micromolar range

Nc1ccccc1C(=O)C[C@H](N)C(=O)O [L-kynurenine]
inhibition of TAA1 (TAA1): competitively inhibit

S=c1nc(-c2ccc(Cl)cc2)[nH][nH]1 [yucasin]
endogenous IAA level (endogenous IAA): decreased the endogenous IAA to almost basal level

COCCC(=O)N1C[C@@H]2C[C@H](C1)c1ccc(NC(=O)c3ccc(-c4ccccc4)cc3)c(=O)n1C2 [jarin-1]
inhibition of AtGH3.11/JAR1 (AtGH3.11/JAR1): selectively inhibits

OB(O)c1ccc(Oc2ccccc2)cc1 [PPBo]
IAA production (YUC monooxygenase): block IAA production

O=C(O)Cc1c[nH]c2ccccc12 [IAA, indole-3-acetic acid]
lateral root formation in WT roots [1]: promoted lateral root formation | mesocotyl elongation in rice ([2]; aerial part of rice seedlings): promoted mesocotyl elongation | primary root elongation in rice ([2]; rice roots): suppressed primary root elongation | ectopic formation of leafy-like primordia (Physcomitrium patens): has not been induced | effect on TIR1–IAA7 peptide association and dissociation (AtTIR1–IAA7 peptide): promotes interaction | time to decomposition of DII-VENUS after application [3]: ≤ 10 min | effect on AFB5–IAA7 peptide association and dissociation (AtAFB5–IAA7): promotes interaction | expression of auxin biosynthesis gene YUC6 [4]: down-regulated | lateral root formation in sav3-2 and yuc Q mutants ([5]; auxin biosynthesis mutants): induced by IAA to a similar extent as WT plants | lateral root formation in tir1-1 afb2-1 and axr1-3 mutants ([5]; auxin signaling mutants): showed resistance
